Assay outcomes from PubChem.
Rtt109 HAT inh: inhibitors of C. albicans Rtt109/Vps75 HAT, primary screen, biochemical, ThioGlo CoA-SH fluorescence, plate reader | purified Rtt109/Vps75, 4 h | inhibition, % at 34.9 µM | 0.16% of 330,000 active;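 active = inhibition of at least 50% in every replicate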
Target sequence (Q5AAJ8 whole entry, looked up): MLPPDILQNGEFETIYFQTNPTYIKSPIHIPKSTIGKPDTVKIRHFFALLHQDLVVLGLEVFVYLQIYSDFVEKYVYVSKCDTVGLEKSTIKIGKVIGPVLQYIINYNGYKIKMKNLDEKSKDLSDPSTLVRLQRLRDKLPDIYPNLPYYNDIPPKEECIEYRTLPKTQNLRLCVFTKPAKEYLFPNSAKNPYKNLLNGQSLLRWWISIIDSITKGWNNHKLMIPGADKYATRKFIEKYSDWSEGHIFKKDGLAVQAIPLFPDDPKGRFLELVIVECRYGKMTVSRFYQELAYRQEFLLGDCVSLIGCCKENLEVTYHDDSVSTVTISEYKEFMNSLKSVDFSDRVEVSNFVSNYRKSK
GRIN3A LBD mod: binders of NR3A ligand-binding domain, primary screen, biophysical, differential scanning fluorimetry, uHTS | Glutamate receptor ionotropic, NMDA 3A (GRIN3A) ligand-binding domain | NR3A LBD differential scanning fluorimetry, Tm shift; 0% = protein alone, 100% = glycine-bound protein | Tm shift relative to glycine control, % at 25 µM | 2.5% of 340,000 active | AID 1259313, 2017;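 active = melting temperature shift of at least 10% of the positive control shift, at one fixed dose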
JMJD2C inh: inhibitors of GASC-1 histone demethylase, primary screen, biochemical, fluorescence, DELFIA europium | Lysine-specific demethylase 4C (Homo sapiens), Q9H3R0 | GST-JMJD2C(1-420) H3K9me3 demethylation | inhibition, % at 2.35 µM | 0.069% of 330,000 active | AID 2099, 2009;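 active = more than half of a compound's replicate wells show inhibition beyond 50%, single wells judged on their own value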;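 note: signal counts dimethyl H3K9 product captured on neutravidin plate; 0% = median of DMSO wells and 100% = 0.3 times that DMSO median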
T cell HTS: modulators of CD8 T cell-vesicle binding, primary screen, mouse 2C CD8+ T cells, flow cytometry; 2C CD8+ T cell-vesicle binding; hits give low values; response (vesicle binding), % at 7 µM; 0.068% of 330,000 active; AID 2052, 2009;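 active = response, share of CD8 T cells binding vesicles, and their 90th percentile fluorescence all below set limits, cut at about 80% in these data, passing the limit was not always enough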;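 note: values below 100% mean blocked vesicle binding to the CD8+ T cells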
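Material: murine 2C transgenic CD8+ T lymphocytes / Also added: QL9-peptide-loaded Drosophila micro-vesicles bearing Ld, ICAM-1 and B7-1 / Schedule: binding step 1.5 h, 37 °C, antibody labelling 20 min, ice / Signal: flow cytometry, PE anti-B7-1 (FL2) versus Alexa647 anti-CD8 (FL8), PFA-fixed / Evaluation: percent CD8+ FL2 mean versus row control / Benchmarks: naked versus QL9-loaded vesicles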
Numbers without * were called inactive; i = inactive; ? = inconclusive; . = no result given. A selection: hits, their analogues and other compounds. The true share with any hit is near 2.8%.

SMILES	Rtt109 HAT inh	GRIN3A LBD mod	JMJD2C inh	T cell HTS
Cc1ccc(O)c(-c2cc(C(=O)Nc3ccc(S(=O)(=O)Nc4nccc(C)n4)cc3)[nH]n2)c1	29	30*	2	186
O=c1nc(-c2ccccc2)c2ccccc2[nH]1	-21	12*	-4	417
C=C(C)CN1C(=O)C2(OCCO2)c2cc(Br)ccc21	.	1	1	330
CCOc1ccc(N2C(=O)C3C4C=CC([C@H]5CC45)[C@@H]3C2=O)cc1 (stereo not given in full)	0	-1	-1	261
CNc1oc(-c2ccccc2F)nc1S(=O)(=O)c1ccc(C)cc1	4	13*	1	521
CC[C@@H]1C(=O)[C@H](Cc2ccccc2)[C@H]2CCCC(=O)N3CC[C@@H]1[C@@H]23	-5	-6	.	.
COc1ccc(Cl)cc1NC(=O)CC1S/C(=N/N=C2CCCCCC2)NC1=O (stereo not given)	5	-5	2	175
O=C(/C=C/c1ccccc1)Nc1ccc2c(c1)C(=O)NC2=O	5	14*	40	695
Cc1cc(Cl)ccc1OC(C)C(=O)OCC(=O)c1ccc[nH]1 (stereo not given)	-3	-2	25	849
NC(=S)N/N=C/c1ccc(C23CC4CC(CC(C4)C2)C3)cc1	.	10*	-12	221
O=c1c2ccccc2nnn1CSc1ccccc1F	-10	11*	5	314
CC(C)[C@]1(c2ccccc2)ON(c2ccccc2C(F)(F)F)C1=O	.	.	0	305
COc1cccc(CN(C)C(=O)CSCC(=O)Nc2cc(C)on2)c1OC	-2	-2	3	496
CC(=O)c1ccc(N2CCC(c3cc(-c4ccc(Cl)cc4)n[nH]3)CC2)c([N+](=O)[O-])c1	5	14*	-6	491
O=C(CSc1n[nH]c(-c2cccnc2)n1)Nc1ccc([N+](=O)[O-])cc1	0	10*	1	384
CN(C)S(=O)(=O)c1cccc(-c2nn(-c3ccccc3)cc2/C=C(\C#N)c2nc3ccccc3[nH]2)c1	-4	-1	-5	271
O=C(Nc1ccc2oc(-c3cccnc3)nc2c1)c1cccnc1	-6	-3	5	479
CCOc1cc(/C=C2/NC(=O)N(Cc3ccccc3F)C2=O)ccc1O	10	30*	12	433
CC(=O)Nc1ccc(NC(=O)C(C)Oc2ccc(C)nc2[N+](=O)[O-])cc1 (stereo not given)	1	-1	9	558
Cc1ccc(-c2cc(C(=O)N/N=C/c3c[nH]c4ccccc34)n[nH]2)o1	.	28*	25	267
COc1cc(/C=N/NC(=O)c2ccncc2)ccc1OCC(=O)Nc1cccc([N+](=O)[O-])c1	3	-1	9	230
Cc1ccc(C(=O)N2CCCCC2C(=O)O)cc1S(=O)(=O)N1CCCCC1 (stereo not given)	-1	1	-5	731
O=C(O)c1ccc(OCCCCCCOC2CCCCO2)cc1 (stereo not given)	6	-2	6	273
Cc1noc(C)c1C(=O)OCC(=O)NC1CCCCC1C (stereo not given)	-6	-2	.	.
Cc1c(C(=O)Nc2ccc3oc(-c4cccnc4)nc3c2)oc2ccccc12	-19	16*	-3	40
SMILES	Rtt109 HAT inh	GRIN3A LBD mod	JMJD2C inh	T cell HTS
O=C(Nc1ccc2c(c1)CCC2)c1cc(S(=O)(=O)Nc2ccc(F)cc2)c(Cl)cc1Cl	-18	31*	4	274
Cc1nc2scc(-c3cccs3)c2c(=O)[nH]1	-7	2	-3	634
O=C1COc2ccc(C(=O)c3ccccc3C(=O)NCc3ccco3)cc2N1	72*	0	-4	153
N#CC1(NC(=O)CSc2n[nH]c(-c3ccccc3)n2)CCCCC1	9	1	12	554
Cc1nn(CC(=O)NCc2cccnc2)c(C)c1[N+](=O)[O-]	68*	1	1	144
NS(=O)(=O)c1ccc(N2N=C(c3ccccc3)CC2c2ccc(F)cc2)cc1 (stereo not given)	-17	4	6	556
COc1ccccc1C(=O)NC(=S)Nc1ccc(S(=O)(=O)N2CCN(C)CC2)cc1	4	3	-6	0.0*
CCCCNC(=S)Nc1ccc(-c2nc3ccc(C)cc3s2)cc1	-2	31*	2	0
Cc1cc(C(=O)O)ccc1-c1ccc(/C=C2\NC(=O)N(Cc3ccc(F)cc3)C2=O)o1	-1	-1	0	120
CCc1ccc(C(=O)N2CCN(c3ccc(NC(=O)c4cccnc4)cc3)CC2)cc1	9	0	-7	305
CCOC(=O)c1sc(NC(=O)CSc2nccn2C)nc1C	-10	13*	18	0
CC(Nc1nc(-c2ccccc2O)nc2ccccc12)c1ccccc1 (stereo not given)	-1	22*	-8	200
Cc1c(Cc2ccccc2)sc(/N=C/c2ccc3ccccc3c2)c1C(N)=O	5	0	3	529
S=C(NCc1ccccc1)NCc1cccc(CNC(=S)NCc2ccccc2)c1	10	20*	2	465
Cc1ccc(SCC(=O)NN=C2CCN(C)CC2)cc1	4	-3	-4	200
CCOC(=O)C1=C(COC(=O)COc2ccc(C(=O)CC)cc2)NC(=O)NC1C (stereo not given)	0	-1	0	i
O=C(O)CCc1ccc(-c2cccs2)o1	53*	0	-6	265
CC(=O)c1cccc(NC(=O)Nc2ccccc2)c1	0	-11	7	176
Cc1cc(N2CCCCC2)n2ncc(-c3ccccc3)c2n1	-5	4	-9	280
O=C(NNC(=O)c1ccncc1)Nc1ccccc1	-6	-3	9	363
O=C(Cc1ccc(Cl)cc1)Nc1ccc2oc(=O)ccc2c1	0	0	0	848
O=[N+]([O-])c1cccc(NC(=S)NCCc2ccccc2)c1	6	33*	?	119
O=C(NNC(=O)c1cccnc1SCc1cccc([N+](=O)[O-])c1)c1ccc(F)cc1	3	-6	11	169
COc1ccc(NC(=O)C23CC4CC(CC(Cl)(C4)C2)C3)cc1S(=O)(=O)N1CCOCC1	1	3	6	457
CCOC(=O)c1sc(NC(=O)c2c(CC)noc2C)nc1C	-6	19*	0	643
